The subject of data set [1] is Rattus norvegicus. Briefly: Antiinflammatory activity in albino rat assessed as inhibition of carrageenan-induced paw edema at 0.28 mmol/kg, po administered 30 mins before carrageenan challenge measured after 3 hrs relative to celecoxib. The note with it: read-out: INH. In kind it is functional. The gist of the method: (§1)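 Calculated from the 3 h % edema inhibition in carrageenan paw edema (male albino rats, oral dosing in 0.5% CMC 30 min before 1% carrageenan subplantar injection). Expressed as % of the inhibition given by the reference drug in the same assay.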
On the technique in general: In the carrageenan paw model, swelling and tenderness develop within hours.

Data set [2] deals with Rattus norvegicus. The data set can be described thus: Antiinflammatory activity in albino rat assessed as inhibition of carrageenan-induced paw edema at 0.28 mmol/kg, po administered 30 mins before carrageenan challenge measured after 3 hrs relative to control. In kind it is functional. In short, it runs like this:
(§2)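 Male albino rats, n = 4 per group. Dosed orally as a suspension in 0.5% w/v CMC in water; controls received CMC alone. 0.1 mL of freshly prepared 1% carrageenan in saline was injected subplantar into the right hind paw 30 min after dosing, with saline in the left paw. Right paw thickness was read by Vernier caliper before and at 1–5 h. Result is % decrease in edema vs control, mean ± S.E.M.; one-way ANOVA.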

The test system of data set [3] is Rattus norvegicus. Briefly: Antiinflammatory activity in albino rat assessed as inhibition of carrageenan-induced paw edema at 0.28 mmol/kg, po administered 30 mins before carrageenan challenge measured after 1 hr relative to control. The data set is classed as functional. The gist of the method:
as §2

Data set [4] has as its system Rattus norvegicus. Briefly: Antiinflammatory activity in albino rat assessed as inhibition of carrageenan-induced paw edema at 0.28 mmol/kg, po administered 30 mins before carrageenan challenge measured after 4 hrs relative to control. The data set is classed as functional. The gist of the method:
as §2

Data set [5] has as its system Rattus norvegicus. The data set can be described thus: Antiinflammatory activity in albino rat assessed as inhibition of carrageenan-induced paw edema at 0.28 mmol/kg, po administered 30 mins before carrageenan challenge measured after 5 hrs relative to control. In kind it is functional. In short, it runs like this: as §2
Data set [6] concerns Rattus norvegicus. Briefly: Antiinflammatory activity in albino rat assessed as inhibition of carrageenan-induced paw edema at 0.28 mmol/kg, po administered 30 mins before carrageenan challenge measured after 2 hrs relative to control. The data set is classed as functional. In short, it runs like this:
as §2

The test system of data set [7] is Rattus norvegicus. The data set can be described thus: Antiinflammatory activity in albino rat assessed as inhibition of carrageenan-induced paw edema at 0.28 mmol/kg, po administered 30 mins before carrageenan challenge measured after 3 hrs relative to indomethacin. In kind it is functional. The note with it: read-out: INH. The gist of the method:
as §1

Data set [8] has as its system Rattus norvegicus. Briefly: Ulcerogenic effect in albino rat assessed as ulcer index at 0.28 mmol/kg, po. The data set is classed as toxicity, organism-based. The note with it: in vivo. In short, it runs like this:
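Rat gastric ulcers were graded by area: level I <1 mm², level II 1–3 mm², level III >3 mm². Ulcer index = 1×(level I count) + 2×(level II) + 3×(level III). Reported as mean ± S.E.M., n = 4.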

Data set [9] relates to Rattus norvegicus. The data set can be described thus: Ulcerogenic effect in albino rat assessed as morphology using hematoxylin and eosin staining at 0.28 mmol/kg, po by light microscopic analysis. The note with it: in vivo. The data set is classed as toxicity, organism-based. In short, it runs like this: (§3)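 Stomach sections were dewaxed through graded alcohols to water and stained with haematoxylin for 5–7 min. They were differentiated 5–10 s in 1% HCl in 70% alcohol, then stained with 1% eosin for 10 min, with tap-water washes between steps. The sections were then examined by light microscopy for mucosal and glandular changes.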

The subject of data set [10] is Rattus norvegicus. Briefly: Ulcerogenic effect in albino rat assessed as apoptotic glandular epithelial cells using hematoxylin and eosin staining at 0.28 mmol/kg, po by light microscopic analysis. In kind it is toxicity, organism-based, Epithelial cell. The note with it: in vivo. In short, it runs like this: as §3
For data set [11], the system named is Rattus norvegicus. Briefly: Ulcerogenic effect in albino rat assessed as capillary inflammatory cells using hematoxylin and eosin staining at 0.28 mmol/kg, po by light microscopic analysis. The note with it: in vivo. In kind it is toxicity, organism-based. The gist of the method:
as §3

In data set [12] the test system is Rattus norvegicus. Briefly: Ulcerogenic effect in albino rat assessed as loss of mucosal membrane using hematoxylin and eosin staining at 0.28 mmol/kg, po by light microscopic analysis. In kind it is toxicity, organism-based. The note with it: in vivo. In short, it runs like this:
as §3

Data set [13] is described as follows: Selectivity ratio IC50 for ovine COX1 to IC50 for human recombinant COX2.
Data set [14] deals with T1, Prostaglandin G/H synthase 1 (Ovis aries, UniProt P05979).
T1 sequence (P05979 whole entry): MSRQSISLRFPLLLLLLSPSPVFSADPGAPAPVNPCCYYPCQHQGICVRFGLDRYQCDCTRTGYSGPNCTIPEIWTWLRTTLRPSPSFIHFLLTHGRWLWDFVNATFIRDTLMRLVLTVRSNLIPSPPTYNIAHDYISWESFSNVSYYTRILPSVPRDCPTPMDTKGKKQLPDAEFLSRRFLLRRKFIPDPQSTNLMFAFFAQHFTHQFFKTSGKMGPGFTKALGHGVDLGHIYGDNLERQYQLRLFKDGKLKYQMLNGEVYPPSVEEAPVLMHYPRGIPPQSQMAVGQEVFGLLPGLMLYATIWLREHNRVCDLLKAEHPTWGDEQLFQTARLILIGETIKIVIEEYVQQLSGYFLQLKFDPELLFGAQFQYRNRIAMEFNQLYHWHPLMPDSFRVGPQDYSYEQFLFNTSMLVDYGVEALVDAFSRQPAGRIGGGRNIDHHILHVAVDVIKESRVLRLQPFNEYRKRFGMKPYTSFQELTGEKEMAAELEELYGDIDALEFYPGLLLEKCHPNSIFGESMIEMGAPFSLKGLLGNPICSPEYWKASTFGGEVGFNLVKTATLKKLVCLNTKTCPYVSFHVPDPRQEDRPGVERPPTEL
The data set can be described thus: Inhibition of ovine COX1 assessed as prostaglandin F2alpha level.

Data set [15] addresses T2, Prostaglandin G/H synthase 2 (Homo sapiens, UniProt P35354).
T2 sequence (P35354 whole entry): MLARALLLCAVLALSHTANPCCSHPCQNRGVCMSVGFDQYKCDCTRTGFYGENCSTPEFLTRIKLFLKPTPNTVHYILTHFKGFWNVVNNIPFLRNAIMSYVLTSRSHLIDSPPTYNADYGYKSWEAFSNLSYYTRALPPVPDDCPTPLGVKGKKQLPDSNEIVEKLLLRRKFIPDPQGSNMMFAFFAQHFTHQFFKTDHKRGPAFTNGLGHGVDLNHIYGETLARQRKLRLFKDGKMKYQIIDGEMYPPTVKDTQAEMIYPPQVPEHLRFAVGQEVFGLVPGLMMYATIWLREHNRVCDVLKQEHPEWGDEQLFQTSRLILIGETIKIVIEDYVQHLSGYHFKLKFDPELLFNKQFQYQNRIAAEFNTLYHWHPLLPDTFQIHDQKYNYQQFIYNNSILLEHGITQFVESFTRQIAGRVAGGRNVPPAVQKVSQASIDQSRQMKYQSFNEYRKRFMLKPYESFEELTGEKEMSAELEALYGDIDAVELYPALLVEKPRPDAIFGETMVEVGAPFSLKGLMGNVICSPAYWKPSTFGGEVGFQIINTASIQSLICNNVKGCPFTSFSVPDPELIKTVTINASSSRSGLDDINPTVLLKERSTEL
The data set can be described thus: Inhibition of human recombinant COX2 assessed as prostaglandin F2alpha level.

The term inhibition in vivo denotes the change of the read-out against control, counted positive when it falls. Consider `COc1ccc(-n2nc(C(=O)Nc3ccccc3C)nc2-c2cc(OC)c(OC)c(OC)c2)cc1`, for which the paw edema inhibition relative to celecoxib at 280 µmol/kg with Rattus norvegicus [1] turned out to be 74%. Further, the inhibition in vivo at 280 µmol/kg with Rattus norvegicus [2] was determined as 50%; in the data set on Rattus norvegicus [3], 19%; with Rattus norvegicus [4], 46%; in the data set with Rattus norvegicus [5] it was 47%; with Rattus norvegicus [6] it was 30%. Also, the paw edema inhibition relative to indomethacin at 280 µmol/kg with Rattus norvegicus [7] was 64%. In the data set on Rattus norvegicus [8], the UI was 1.5. For the same molecule, the Activity result in the data set on Rattus norvegicus [9] is reported as “Non-toxic”.

On to `COc1ccc2c(c1)c(CC(=O)O)c(C)n2C(=O)c1ccc(Cl)cc1` [INDOMETHACIN], for which the inhibition in vivo at 280 µmol/kg is 78% in the data set on Rattus norvegicus [2]; 55% in the data set with Rattus norvegicus [3]; 81% in the data set with Rattus norvegicus [4]; 86% in the data set with Rattus norvegicus [5]; 68% in the data set on Rattus norvegicus [6]. The Activity entry in the data set with Rattus norvegicus [10], in the data set on Rattus norvegicus [11] and in the data set with Rattus norvegicus [12] was “Toxic” in each case. Besides, the UI in the data set with Rattus norvegicus [8] is listed as 41.

One may read the IC50 as the point on the concentration scale where inhibition reaches its midpoint. Consider `COc1ccc(-n2nc(C(=O)NN)nc2-c2cc(OC)c(OC)c(OC)c2)cc1`, for which the paw edema inhibition relative to celecoxib at 280 µmol/kg in the data set with Rattus norvegicus [1] came to 84%. In addition, the inhibition in vivo at 280 µmol/kg in the data set with Rattus norvegicus [2] was 57%; in the data set on Rattus norvegicus [3], 36%; in the data set with Rattus norvegicus [4] it was 54%; in the data set on Rattus norvegicus [5], 56%; with Rattus norvegicus [6], 47%. For the same molecule, in data set [13], the Ratio IC50 was 0.86. The concentration for half-maximal inhibition (IC50) in data set [14] was 39.8 µM; in data set [15] it was 46.3 µM. In addition, the paw edema inhibition relative to indomethacin at 280 µmol/kg in the data set on Rattus norvegicus [7] turned out to be 73%. Besides, the UI in the data set with Rattus norvegicus [8] was 2.

For the molecule `CNC(=O)c1nc(-c2cc(OC)c(OC)c(OC)c2)n(-c2ccc(OC)cc2)n1`, the paw edema inhibition relative to celecoxib at 280 µmol/kg in the data set on Rattus norvegicus [1] is 109%. Also, the inhibition in vivo at 280 µmol/kg with Rattus norvegicus [2] was 74%; in the data set with Rattus norvegicus [3], 56%; in the data set with Rattus norvegicus [4], 65%; in the data set with Rattus norvegicus [5], 50%; in the data set on Rattus norvegicus [6], 74%. The Ratio IC50 in data set [13] stood at 0.67. Besides, the IC50 amounted to 45.9 µM in data set [14] and 68.2 µM in [15]. For the same molecule, the paw edema inhibition relative to indomethacin at 280 µmol/kg in the data set with Rattus norvegicus [7] came out at 95%. Moreover, the UI with Rattus norvegicus [8] amounted to 7.5.
